High-throughput results as filed in PubChem BioAssay.
Rows were chosen to be rich in hits. Some 4% of all compounds tested hit in one or more screens of this group.
E-selectin induc: E-selectin induction in HUVECs, primary screen, imaging, HUVEC, immunofluorescence imaging, single point; hit rate 0.37% among 260,000; normalized: neutral wells 0, TNF-alpha wells 100; activation, % at 7.58 µM; AID 686992, 2013;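 active = mean E-selectin-positive cell signal at least 10% of the positive control, reached in at least 60% of replicates, without over 20% cell loss; inconclusive = no rule given, readout overlaps actives, possibly toxicity-flagged; inactive = the rest, including those meeting only one limit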
Target sequence (P16581 whole entry, looked up): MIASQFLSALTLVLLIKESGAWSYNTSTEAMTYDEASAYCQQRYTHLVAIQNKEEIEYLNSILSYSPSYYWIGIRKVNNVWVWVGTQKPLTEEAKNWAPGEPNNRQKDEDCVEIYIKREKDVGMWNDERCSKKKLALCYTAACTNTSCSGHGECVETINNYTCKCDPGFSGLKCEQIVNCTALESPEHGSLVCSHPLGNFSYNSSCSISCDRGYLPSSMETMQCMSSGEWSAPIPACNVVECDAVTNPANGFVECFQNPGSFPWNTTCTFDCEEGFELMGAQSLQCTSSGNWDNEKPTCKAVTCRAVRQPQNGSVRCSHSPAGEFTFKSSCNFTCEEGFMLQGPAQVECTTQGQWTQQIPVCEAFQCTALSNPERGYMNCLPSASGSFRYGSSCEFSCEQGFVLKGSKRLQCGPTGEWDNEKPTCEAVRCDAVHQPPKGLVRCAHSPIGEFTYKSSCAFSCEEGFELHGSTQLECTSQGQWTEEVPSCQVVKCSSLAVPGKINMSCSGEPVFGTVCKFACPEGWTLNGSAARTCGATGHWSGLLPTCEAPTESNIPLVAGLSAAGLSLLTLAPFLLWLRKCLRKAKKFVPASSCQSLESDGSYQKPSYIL
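Material: HUVEC primary endothelial cells; Amount: 3,000 cells per well; Dosing: single concentration; Medium: EGM-2 growth medium on 0.1% gelatin-coated wells; Read-out basis: percent E-selectin-positive cells; Signal: immunofluorescence imaging; Control set: TNF-alpha, DMSO.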
rRNA inh HTS: reduced GFP signal of wild-type E. coli, primary screen, bacterial rRNA inhibitor project, GFP/RFP fluorescence, OD600, single point. E. coli WT GFP vs humanized-ribosome RFP mutants, 24 h; active compounds read low; DMSO median 0, no signal -100. GFP signal change (wild-type ribosome), % (test concentration not listed). hit rate 1.6% among 350,000. AID 720706, 2013;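 active = significant combined selectivity score with lowered wild-type GFP, culture density cut under 30%, mutant RFP and density less affected; inactive = any of these conditions unmet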
FN deposit inh: inhibitors of fibronectin matrix deposition, primary screen, AH1F cells, Alexa488-fibronectin fluorescence, plate reader; AH1F fibroblasts, overnight; inhibition, % at 12.6 µM; hit rate 0.086% among 350,000;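 active = mean inhibition across replicates of 30% or more, regardless of how many single replicates reach that level; inconclusive = mean under 30% yet at least half of replicates reach 30%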;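 also: positive control wells lacked labelled fibronectin entirely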
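Assay system: AH1F fibroblasts assembling fluorescent fibronectin matrix; Amount: 10000 AH1F cells per well; Buffer or medium: DMEM, 2% serum; Probe or stimulus: Alexa488-fibronectin, 24 nM final in well; Doses: single compound dose, delivered by pin transfer; Incubation: 1 h adhesion, overnight exposure; Measured by: fluorescence 485/525 nm; Read-out: fibronectin deposition inhibition.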
FGF22 binding: binders of human FGF22 protein, primary screen, FGF22 synaptogenesis inhibitor project, biophysical, thermal shift, single point | recombinant FGF22 thermal shift, SYPRO orange fluorescence; percent of sucrose octasulfate shift, DMSO zero | hit rate 1.5% among 340,000 | Fibroblast growth factor 22 (Homo sapiens), Q9HCT0 | AID 651658, 2012 | activity (Tm shift, normalised), % at 9.99 µM;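 active = mean Tm shift, scaled 0 neutral to 100 positive control, at about 1.3% or above, every replicate too, limit read from the data; inconclusive = no clear call, values can overlap the other calls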
C2C12 statin: suppressors of statin myotoxicity in C2C12 myotubes, primary screen, cell-based, single point, plate reader; C2C12 myotubes + simvastatin, ATP luminescence, 48 h; scaled: DMSO 0, geranylgeraniol control 100; AID 602340, 2012; hit rate 0.78% among 330,000; rescue of ATP level, % at 7.49 µM;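 active = mean ATP rescue above about 67%, or every replicate alone reaching that limit, limit read from the data, passing the limit was not always enough; inconclusive = no clear call, values can overlap the other calls; inactive = mean under the limit and some replicate under it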;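 also: myotubes were challenged with 10 µM simvastatin during compound exposure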
SIRT5 inh: SIRT5 desuccinylase inhibitors, primary screen, biochemical, fluorescence imaging, single point, set 5; Purified SirT5, succinyl-peptide AMC, trypsin-coupled fluorescence; hit rate 1.1% among 330,000; NAD-dependent protein deacylase sirtuin-5, mitochondrial (Homo sapiens), Q9NXA8; inhibition, % at 15 µM; in the data active = inhibition above about 15%; inconclusive = no clear call, values can overlap the other calls
* = called active by the depositor; ? = inconclusive; nt = no result given.

SMILES | E-selectin induc | rRNA inh HTS | FN deposit inh | FGF22 binding | C2C12 statin | SIRT5 inh
C[C@H](CO)N1C[C@H](C)[C@H](CN(C)C(=O)Nc2ccc3c(c2)OCO3)Oc2ccc(NS(=O)(=O)c3cccs3)cc2CC1=O | -9 | 2 | nt | 0 | 13 | 0
C=CCn1c(CNC(=O)c2ccccc2F)nnc1SCc1nc2ccccc2c(=O)[nH]1 | 0 | 9 | 18 | 43* | -14 | 0
CCCC(=O)N1CCC2(CC1)CN[C@@H](CO)c1c2c2ccc(OC)cc2n1C | nt | 2 | nt | nt | nt | nt
C[C@H](CO)N1C[C@H](C)[C@H](CN(C)CC2CC2)Oc2ccc(NC(=O)C3CCCCC3)cc2CC1=O | 0 | 2 | 1 | -1 | 0 | 1
O=C(NC1CCN(Cc2ccccc2)CC1)c1ccc2c(c1)[nH]c(=O)n2Cc1ccc(F)cc1 | nt | -32* | -3 | 0 | nt | -2
Cc1nn(C)c(Cl)c1C(=O)NCC(=O)Nc1ccc(C(C)C)cc1 | nt | -7 | -9 | 44* | nt | 0
COc1cccc(N=Nc2c(=O)[nH]n3c(=O)cc(C)[nH]c23)c1 | nt | nt | nt | nt | 94* | nt
COc1ccc(-c2ccccc2)cc1NC(=O)c1cccs1 | nt | -5 | -6 | 0 | -19 | 16*
Cc1ccc(-n2ncc3c(=O)n(CC(=O)NCC4CCCO4)cnc32)cc1 (centres undefined) | nt | nt | nt | nt | 9 | nt
CCC(C)(C)NC(=O)CN(C(=O)CNS(=O)(=O)c1ccccc1)c1ccccc1 | nt | nt | nt | nt | 101* | nt
O=C(NNS(=O)(=O)c1ccc(Cl)cc1)c1cc(-c2ccccc2)nc2ccccc12 | nt | -31* | -2 | 0 | nt | -2
Cc1ccc(S(=O)(=O)Nc2ccc3c(c2)C(=O)N([C@@H](C)CO)C[C@H](C)[C@@H](CN(C)S(=O)(=O)c2ccccc2)OCCCC[C@H](C)O3)cc1 | 0 | 0 | -2 | nt | nt | 12
C[C@@H]1CCCCO[C@H](CN(C)C(=O)c2ccccc2)[C@H](C)CN([C@@H](C)CO)C(=O)c2cc(NS(=O)(=O)c3cccs3)ccc2O1 | nt | -2 | -8 | 0 | 38 | 3
CC(=O)c1cc(-c2ccc(F)cc2)n(CCC(=O)NC(C)(C)C)c1C | nt | 10 | 16 | 0 | nt | 20*
O=C(CN1CCN(c2ncc(C(F)(F)F)cc2Cl)CC1)N1CCN(c2ncc(C(F)(F)F)cc2Cl)CC1 | nt | -5 | -17 | nt | nt | -5
O=S(=O)(N/N=C\c1ccc(-c2ccccc2Cl)o1)c1ccccc1 | nt | nt | 19 | nt | 118* | nt
CCOC(=O)C1=C2c3cc(OC)c(OC)cc3CC(C)(C)N2C(=O)C1=O | -2 | -3 | 7 | 0 | nt | 0
O=C(c1ccccn1)N1CCN(S(=O)(=O)c2ccccc2)CC1 | 0 | 10 | -5 | 43* | -5 | 10
CCCNC(=O)N1[C@H](CO)[C@H](c2ccccc2)[C@@H]1CNC(=O)C1CCCCC1 | 0 | 0 | nt | nt | nt | -5
CCOc1cccc(C(=O)Nc2ccc(N(CC)CC)cc2)c1 | nt | nt | 30* | nt | -55 | nt
CO[C@H]1CN(C)C(=O)c2cc(NC(=O)C3CCOCC3)ccc2OC[C@@H](C)N(Cc2nccs2)C[C@H]1C | 0 | 2 | -6 | 0 | 0 | -1
CCOC(=O)C1C(c2cccc([N+](=O)[O-])c2)C2C(=O)NN=C2CC1(C)O (centres undefined) | nt | 20 | 11 | 43* | nt | -2
Cc1ccc(S(=O)(=O)N2CCCCC2)cc1NC(=O)C1CC(=O)N(Cc2ccccc2)C1 (centres undefined) | nt | nt | nt | nt | 2 | nt
Cc1cc(C)c(N=C2CCCN2Cc2ccccc2)c(C#N)c1 | nt | nt | nt | nt | 84* | nt
COc1ccc(-n2cccc2/C=C2\C(=N)N3N=C(c4ccco4)SC3=NC2=O)cc1 | 0 | -23* | 5 | 0 | nt | -1
SMILES | E-selectin induc | rRNA inh HTS | FN deposit inh | FGF22 binding | C2C12 statin | SIRT5 inh
COc1ccc2oc(C)c(C(=O)c3ccccc3)c2c1 | 0 | -30* | -5 | 0 | nt | -1
CCn1cc(C(=O)O)c(=O)c2cnc(N3CCN(C(=S)NC(=O)c4ccc(OC)cc4)CC3)nc21 | 2 | -56 | -5 | 0 | -4 | 29*
Cc1cc([N+](=O)[O-])ccc1NC(=O)C[n+]1ccc(N(C)C)cc1 | nt | 7 | 0 | 43* | 16 | 0
CCN1C(=O)[C@H]2[C@@H](c3ccc(-c4cccc(Cl)c4)c(OC)c3)N[C@@](CC(C)C)(C(=O)OC)[C@H]2C1=O | 0 | 7 | -8 | 0 | 9 | 25*
CCOC(=O)C1=CN(CC)S(=O)(=O)NC1c1ccccc1 (centres undefined) | nt | 14 | nt | 0 | 0 | -3
O=C(C[C@H]1C[C@H]2c3cc(NS(=O)(=O)c4ccccc4)ccc3O[C@H]2[C@@H](CO)O1)NC1CCCC1 | 0 | -8 | 5 | 0 | -3 | -3
CCCC(=O)N1CCC2(CC1)CN(S(=O)(=O)c1ccc(C)cc1)[C@H](CO)c1[nH]c3cc(OC)ccc3c12 | 1 | -3 | nt | 0 | nt | 5
CC(C)CC#Cc1ccc2c(c1)O[C@H](CN(C)Cc1cccnc1)[C@@H](C)CN([C@@H](C)CO)S2(=O)=O | 0 | -22 | -18 | nt | -26 | 18*
CC(=O)N1CCN(CC(=O)Nc2ccc(Cl)c(S(=O)(=O)N(C)C)c2)CC1 | nt | 14 | 2 | 0 | nt | -2
C[C@H](CO)N1C[C@H](C)[C@H](CN(C)Cc2ccncc2)Oc2ccc(NC(=O)NC3CCCCC3)cc2CC1=O | -3 | -6 | nt | 0 | -6 | 3
COC(=O)c1cc(C)sc1NC(=O)C1CC(=O)NN1Cc1ccccc1 (centres undefined) | nt | -32* | -4 | nt | nt | -1
COc1ccc(S(=O)(=O)N(C)C[C@@H]2OCCCC[C@@H](C)Oc3ccc(NS(=O)(=O)c4ccc(C)cc4)cc3C(=O)N([C@@H](C)CO)C[C@H]2C)cc1 | 0 | -4 | nt | 0 | 11 | 17*
O=C(NCCN1CCC(n2c(=O)[nH]c3ccccc32)CC1)N1c2ccccc2Sc2ccccc21 | 0 | -36* | -4 | 0 | nt | 0
C[C@@H]1CN([C@H](C)CO)S(=O)(=O)c2ccc(C#CC3CCCC3)cc2O[C@@H]1CN(C)C(=O)Nc1cc(F)ccc1F | 0 | -2 | nt | 0 | 4 | -1
C[C@H](O)C#Cc1cnc2c(c1)C(=O)N([C@H](C)CO)C[C@@H](C)[C@H](CN(C)C(=O)CN1CCOCC1)O2 | nt | 4 | nt | 0 | 31 | -3
C[C@H]1CN(C)C(=O)c2ccccc2O[C@H]1CN(C)S(C)(=O)=O | nt | 0 | -4 | nt | nt | nt
CCCc1cc(=O)n2[nH]c(C)nc2n1 | nt | nt | -5 | nt | 3 | nt
